Compound activity from PubChem.
SK-BR-3 tox 24h: SK-BR-3 proliferation inhibitors | SK-BR-3 viability, CellTiter-Glo ATP luminescence, 24 h; stronger effect = lower value | viability, % at 10 µM | 41,000 compounds, 0.47% hits | AID 847;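 active = viability at or below the median of all test compounds minus 3 SD, in both replicates if run twice, cut at about 45% in these data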
HEK293 NFkB inh: lowers PMA/ionomycin-induced NF-kB signal in HEK293 cells; HEK-293 NF-kB luciferase reporter, luminescence; inhibition, % at 3 µM; 62,000 compounds, 0.21% hits; AID 465;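 active = inhibition above the mean of all tested compounds plus 3 SD, cut at about 40% in these data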
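Signal: luciferase luminescence; Material: HEK-293 cells with stable firefly luciferase reporter driven by four HIV NF-kB elements; Probe or stimulus: PMA with ionomycin; Replication: tested once; Times: 1 h compound pretreatment, then 16 h stimulation at 37 °C, 5% CO2; Benchmarks: DMSO and 10 µM reference inhibitor; Evaluation: per-plate % inhibition versus controls.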
HER2 expr 66K: Her2 kinase expression inhibition. P04626. SKBR-3 HER2 protein level, AlphaScreen, 18-24 h; stronger effect = lower value. HER2 level % of control, % at 10 µM. 65,000 compounds, 0.69% hits;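 active = HER2 level under 5% of the carrier-only control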;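 note: lower value means stronger loss of Her2 protein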
Target sequence (P04626 whole entry, looked up): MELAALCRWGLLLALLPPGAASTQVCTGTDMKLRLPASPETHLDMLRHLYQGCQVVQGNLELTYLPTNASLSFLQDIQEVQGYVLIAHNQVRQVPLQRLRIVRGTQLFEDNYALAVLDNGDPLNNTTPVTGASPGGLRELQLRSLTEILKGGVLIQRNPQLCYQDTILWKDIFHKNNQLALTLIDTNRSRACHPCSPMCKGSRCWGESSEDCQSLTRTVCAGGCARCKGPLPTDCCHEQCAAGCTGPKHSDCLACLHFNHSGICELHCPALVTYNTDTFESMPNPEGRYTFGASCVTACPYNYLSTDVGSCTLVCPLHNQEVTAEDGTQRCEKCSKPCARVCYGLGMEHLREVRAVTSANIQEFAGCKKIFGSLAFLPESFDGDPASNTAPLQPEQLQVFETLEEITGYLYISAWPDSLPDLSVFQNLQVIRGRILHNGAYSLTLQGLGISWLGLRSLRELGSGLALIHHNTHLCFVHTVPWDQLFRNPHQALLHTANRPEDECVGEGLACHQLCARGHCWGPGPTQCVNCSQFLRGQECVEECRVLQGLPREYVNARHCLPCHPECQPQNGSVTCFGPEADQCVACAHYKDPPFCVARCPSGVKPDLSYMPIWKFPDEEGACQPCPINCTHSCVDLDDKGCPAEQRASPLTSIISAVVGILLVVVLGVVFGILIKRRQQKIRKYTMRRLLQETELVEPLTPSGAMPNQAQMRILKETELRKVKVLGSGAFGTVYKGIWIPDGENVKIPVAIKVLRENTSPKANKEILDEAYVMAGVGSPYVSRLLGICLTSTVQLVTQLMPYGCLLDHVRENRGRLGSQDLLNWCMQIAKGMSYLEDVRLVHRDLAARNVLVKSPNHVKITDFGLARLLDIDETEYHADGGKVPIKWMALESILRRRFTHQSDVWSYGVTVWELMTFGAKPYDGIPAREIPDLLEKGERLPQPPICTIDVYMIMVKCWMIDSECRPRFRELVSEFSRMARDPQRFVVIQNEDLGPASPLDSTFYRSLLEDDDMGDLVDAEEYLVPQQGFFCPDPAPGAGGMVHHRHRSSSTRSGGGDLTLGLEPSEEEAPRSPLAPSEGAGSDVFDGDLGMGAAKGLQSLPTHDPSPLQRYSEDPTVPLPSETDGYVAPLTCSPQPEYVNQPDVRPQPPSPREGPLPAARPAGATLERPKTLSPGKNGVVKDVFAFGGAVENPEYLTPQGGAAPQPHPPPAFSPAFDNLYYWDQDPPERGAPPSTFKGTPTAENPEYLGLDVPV
Htt clearance: mutant huntingtin protein clearance; HeLa Exon1htt(103Q)mCFP, aggregate imaging; zero = plate's median compound well; inhibition, % at 1.5 µM; 47,000 compounds, 0.42% hits;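 active = inhibition of aggregate fluorescence above about 70%, also judged a hit by eye on the cell image, limit read from the data, passing the limit was not always enough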;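 note: cells exposed to compound for three days before fixation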
Jurkat viability: reduces viability or proliferation of Jurkat cells; 56,000 compounds, 1.2% hits; inhibition, % at 4 µM; Jurkat E6.1 viability, ATP luminescence, 48 h; AID 463;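 active = inhibition above the mean inhibition of all tested compounds plus 3 SD, cut at about 28% in these data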
Hits are given with their value; i = inactive; nt = no result shown. Only some compounds are listed: those with a hit (about 1.9% of all), similar ones and a draw of the others.

SMILES | SK-BR-3 tox 24h | HEK293 NFkB inh | HER2 expr 66K | Htt clearance | Jurkat viability
C#CCOC(=O)c1ccccc1C(=O)OCC#C | i | i | -22 | i | i
O=S(=O)(c1ccc2c(c1)C(=NO)c1cc(S(=O)(=O)N3CCCCC3)ccc1-2)N1CCCCC1 | 3.5 | i | -21.8 | nt | i
Cc1cccc(Nc2nc(-c3ccccn3)cs2)n1 | i | i | -21 | i | i
COCCCn1c(SCC(=O)Nc2nnc(C)s2)nnc1-c1ccoc1C | i | i | i | 78 | i
c1ccc(-c2csc3ncn4cnnc4c23)cc1 | i | i | i | i | i
COc1ccccc1N1CCN(C(c2cccs2)c2nnnn2C2CCCC2)CC1 (configuration not stated) | i | i | -30 | i | i
COc1ccccc1N=c1oc2cc(O)ccc2cc1C(N)=O | i | i | i | nt | 43.3
CCOC(=O)c1c(NC(=O)CSc2n[nH]c(N)n2)sc(CC)c1C | nt | i | -33.4 | nt | i
COc1ccc(N(CC(=O)N/N=C/c2ccco2)S(=O)(=O)c2ccccc2)cc1 | nt | nt | nt | i | nt
Cc1ccc(S(=O)(=O)N2CCOCC2)cc1C(=O)NCc1cn2ccsc2n1 | nt | i | i | nt | i
COC(=O)c1cccc(COC(=O)c2ccc(CS(=O)(=O)c3ccc(C)cc3)cc2)c1 | nt | nt | nt | i | nt
COC(=O)CNC(=O)/C=C/c1ccc(OC)cc1 | nt | nt | nt | i | nt
O=C(c1ccco1)N(Cc1cc2ccccc2[nH]c1=O)C1CCCCC1 | i | i | i | i | i
CC1C2=C(CCCC2=O)N(c2cccc3ccccc23)C2=C1C(=O)CCC2 | nt | nt | nt | i | nt
O=C(NCc1cccs1)C1CCN(c2ccc(S(=O)(=O)N3CCOCC3)cc2Cl)CC1 | i | i | i | i | 91.1
COc1ccc2oc(C(=O)C3CC3)c(NC(=O)CCCN3C(=O)c4ccccc4C3=O)c2c1 | nt | i | i | nt | i
CC(=O)N1c2ccccc2C(C)(C)C2CCC(C)CC21 (configuration not stated) | nt | nt | nt | i | nt
CCCN1C(=O)c2ccccc2NC1c1ccc(OC)cc1O (configuration not stated) | i | i | i | nt | 36
CC(C)C(=O)NC(c1ccco1)c1ccc2cccnc2c1O (configuration not stated) | nt | i | i | nt | 90.1
COc1ccc(-c2nnc(SCC(=O)OC3CCCCC3)o2)cc1OC | i | i | i | 72 | i
CCCN1C(=O)c2ccccc2NC1c1ccc(OC)cc1OC (configuration not stated) | nt | i | i | i | i
O=C(CSc1n[nH]c(-c2ccc(S(=O)(=O)N3CCCCC3)cc2)n1)Nc1nccs1 | i | i | i | nt | i
CCc1nnc(SCC(=O)N2CCCc3ccccc32)nc1CC | nt | i | i | i | i
CCC(C)NS(=O)(=O)c1ccc(S(=O)(=O)Nc2cc3c(cc2C(C)=O)OCO3)cc1 (configuration not stated) | nt | i | i | nt | i
CCCCCn1c(SCc2cccc(C)c2)nc2c1c(=O)[nH]c(=O)n2C | nt | i | i | nt | i
SMILES | SK-BR-3 tox 24h | HEK293 NFkB inh | HER2 expr 66K | Htt clearance | Jurkat viability
CCOC(=O)c1cn2c3c(c(F)c(F)cc3c1=O)SC(N1CCOCC1)=N2 | nt | nt | nt | i | nt
COc1ccc(C(=O)N(Cc2ccco2)Cc2cc3cc(C)ccc3[nH]c2=O)cc1OC | i | i | i | nt | i
Cc1ccc2cc(CN(CC3CCCO3)C(=O)c3ccco3)c(=O)[nH]c2c1C (configuration not stated) | i | i | i | nt | i
CCOc1ccccc1NC(=O)Cn1nnc(C(=O)NCc2ccco2)c1N | nt | 42 | i | nt | 98
CCNc1nc(NCC)nc(N2CC(=O)N(CC(=O)OCC)C2=N)n1 | nt | nt | nt | i | nt
CCOc1ccc(-c2cc(C(=O)O)c3ccccc3n2)c(OCC)c1 | nt | 42 | i | nt | 37
CSc1nc2ccccc2n1CC(=O)Nc1c(C)cccc1C | nt | nt | nt | i | nt
C/C=C/COC(=O)c1[nH]c2c(c1C)C(=O)CC(c1ccco1)C2 (configuration not stated) | nt | i | i | i | 98.7
Cc1ccc2c(c1)cc(CN(Cc1ccco1)S(=O)(=O)c1ccccc1)c1nnnn12 | i | i | i | nt | i
CCC(=O)N1CCN(CCN=Cc2c(O)n(C3CCCCC3)c(=O)n(C3CCCCC3)c2=O)CC1 | nt | i | i | nt | i
COc1ccc(-c2nnc(NC(=O)C(C)C)o2)cc1 | nt | i | i | nt | i
COc1ccccc1N1CCN(Cc2cc(Br)c(O)c3ncccc23)CC1 | nt | i | i | nt | 61
CCc1ccc(N2CC(C(=O)Nc3nccs3)CC2=O)cc1 (configuration not stated) | nt | i | i | i | i
O=S1(=O)C=C(Sc2nc3ccccc3s2)c2ccccc21 | 21.7 | 45.9 | -18.5 | nt | 101.7
CC(C)C[C@H](N)c1nnc(S(=O)(=O)Cc2ccc(F)cc2)o1 | 33 | i | i | nt | i
CC(C)N(Cc1nc(-c2ccccc2)no1)C(=O)CN1C(=O)c2ccccc2C1=O | i | i | -19 | i | i
Cc1cc(/C=N/n2cnnc2)c(C)n1-c1ccc(OCc2ccc(F)cc2)cc1 | i | i | i | nt | 45
COc1ccc(NS(=O)(=O)c2ccc(SC)cc2)cc1 | i | i | i | 86.2 | i
